Assay results of several laboratories.
Compare with care: the assays were run in different laboratories.
Target: Serine/threonine-protein kinase N1 (PKN1, Homo sapiens, UniProt Q16512)

Structure (SMILES) | assay | conditions | remaining binding [%]
O=C(c1ccc(Nc2nccc(-c3cc4ccccc4s3)n2)cc1)N1CCC(N2CCCC2)CC1 | binding, competition with immobilised ligand | 1 µM | 12
COc1cnc(Nc2cccc(S(N)(=O)=O)c2)nc1N1CCN(c2ccccc2)CC1 | binding, competition with immobilised ligand | 1 µM | 82
CCOCCn1cc(C(=O)Nc2ccc(-n3nc(-c4cccnc4)cc3C(F)(F)F)cn2)ccc1=O | cell-free assay, competition with immobilised ligand | 1 µM | 76
c1cncc(-c2cccc(Nc3nccc(NC4CCCCC4)n3)c2)c1 | binding, competition with immobilised ligand | 10 µM | 64
CC1=C(C#N)C(c2ccc3c(c2)c(NC(=O)c2ccccc2C)nn3C)C(C#N)=C(C)N1 | cell-free assay, competition with immobilised ligand | 1 µM | 78
Cc1cnc(Nc2ccc(C(=O)N3CCC(N4CCCC4)CC3)cc2)nc1-c1cc2ccccc2s1 | binding, competition with immobilised ligand | 1 µM | 1.2
c1cnn2ncc(-c3ccnc(N4CCC45COC5)n3)c2c1 | binding | 1 µM | 87
COc1ccc2cc(OCC3(C(=O)O)CN(C(=O)c4ccc(F)cc4)C3)ccc2c1 | cell-free assay, competition with immobilised ligand | 1 µM | 100
Nc1ncc2c(n1)-c1c([nH]c3ccc(C#CC4CC4)cc13)CCCC2 | binding, competition with immobilised ligand | 1 µM | 78
CNC(=O)[C@@H]1CC[C@@H](n2c(-c3ccc4cnccc4c3)nc3ccc(C(=O)NCc4cccc(C(N)=O)c4)cc32)C1 | binding, competition with immobilised ligand | 1 µM | 92
CN(c1nccc(-c2cnn3ncccc23)n1)C1CC1 | binding | 1 µM | 100
Cc1nc(N2CC[C@@H](O)C2)ncc1-c1cc(C(F)(F)F)cc2[nH]ncc12 | binding, competition with immobilised ligand | 1 µM | 100
CC1CCCN1c1nccc(-c2cnn3ncccc23)n1 (stereo not shown) | binding | 1 µM | 100
O=C(NCC1CCOCC1)c1n[nH]cc1NC(=O)c1c(F)cccc1F | binding, competition with immobilised ligand | 1 µM | 100
O=C(NCCCN1CCOCC1)c1ccc(Nc2nccc(-c3cc4ccccc4s3)n2)cc1 | binding, competition with immobilised ligand | 1 µM | 37
CN(C)c1ncnc(-c2ccc3nc(Nc4cc(CN5CCN(C(=O)CC(F)(F)F)CC5)ccn4)[nH]c3c2)c1Cl | cell-free assay, competition with immobilised ligand | 1 µM | 100
N[C@@H]1CCN(c2nccc(-c3cnn4ncccc34)n2)C1 | binding | 1 µM | 93
C[C@@H](c1ccc(-n2cnc3c(N)ncnc32)cc1)N1CCc2nn(C)c(Cc3ccccc3)c2C1=O | binding, competition with immobilised ligand | 0.1 µM | 98
O=C1CCc2cc(Nc3cc(OC4CCOCC4)c([N+](=O)[O-])cc3Cl)ccc2N1 | cell-free assay, competition with immobilised ligand | 1 µM | 100
CN(CCCC(F)(F)F)c1nccc(-c2cnn3ncccc23)n1 | binding | 1 µM | 100
O=C(Nc1cnc(Oc2ccc(F)cc2)nc1)N1CCc2ncccc2[C@@H]1c1ccc(F)cc1 | cell-free assay, competition with immobilised ligand | 1 µM | 95
Cc1cnn2ncc(-c3ccnc(N(C)C)n3)c2c1 | binding | 1 µM | 99
